# Laboratory results from ChEMBL document CHEMBL3632609, “Hederagenin as a triterpene template for the development of new antitumor compounds” (Eur J Med Chem, 2015).
# Tests used:
# Format in all cases: functional, cell-based
# [1] = Cytotoxicity against human 518A2 cells assessed as cell survival after 96 hrs by sulforhodamine B assay; settings: 518A2, 96 h
# Procedure, shortened: (§1)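 Cells in exponential growth were seeded at densities that avoided confluence and, after 24 h, exposed to serial compound dilutions (0-30 μM, DMSO ≤0.5% final) for 96 h. Cells were then fixed with 10% TCA at 4 °C, washed with water, and stained with 0.4% SRB for about 20 min. Excess dye was removed with 1% acetic acid, bound dye was taken up in 10 mM Tris base, and absorbance was read at 570 nm.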
# [2] = tested on: A2780; test: Cytotoxicity against human A2780 cells assessed as cell survival after 96 hrs by sulforhodamine B assay; settings: A2780, 96 h; procedure, shortened: as §1
# [3] = tested on: HT-29; test: Cytotoxicity against human HT-29 cells assessed as cell survival after 96 hrs by sulforhodamine B assay; settings: HT-29, 96 h; procedure, shortened: as §1
# [4] = tested on: MCF7; test: Cytotoxicity against human MCF7 cells assessed as cell survival after 96 hrs by sulforhodamine B assay; settings: MCF7, 96 h; procedure, shortened: as §1
# [5] = tested on: A549; test: Cytotoxicity against human A549 cells assessed as cell survival after 96 hrs by sulforhodamine B assay; settings: A549, 96 h; procedure, shortened: as §1
# [6] = tested on: 8505C; test: Cytotoxicity against human 8505C cells assessed as cell survival after 96 hrs by sulforhodamine B assay; procedure, shortened: as §1
Structure (SMILES),EC50 [1],EC50 [2],EC50 [3],EC50 [4],EC50 [5],EC50 [6]
CC1(C)CC[C@]2(C(=O)OCc3c(F)c(F)c(F)c(F)c3F)CC[C@]3(C)C(=CC[C@@H]4[C@@]5(C)CC[C@H](O)[C@@](C)(CO)[C@@H]5CC[C@]43C)[C@@H]2C1,12.9 µM,13.1 µM,16.1 µM,16.5 µM,14.8 µM,14.1 µM
Cc1ccccc1COC(=O)[C@]12CCC(C)(C)C[C@H]1C1=CC[C@@H]3[C@@]4(C)CC[C@H](O)[C@@](C)(CO)[C@@H]4CC[C@@]3(C)[C@]1(C)CC2,9 µM,12.9 µM,13.2 µM,11.3 µM,12.6 µM,8.4 µM
C#CCOC(=O)[C@]12CCC(C)(C)C[C@H]1C1=CC[C@@H]3[C@@]4(C)CC[C@H](O)[C@@](C)(CO)[C@@H]4CC[C@@]3(C)[C@]1(C)CC2,12.4 µM,17 µM,17.7 µM,15.4 µM,15.9 µM,13.2 µM
Cc1ccc(COC(=O)[C@]23CCC(C)(C)C[C@H]2C2=CC[C@@H]4[C@@]5(C)CC[C@H](O)[C@@](C)(CO)[C@@H]5CC[C@@]4(C)[C@]2(C)CC3)cc1,11.8 µM,14.7 µM,14.8 µM,13.7 µM,13.7 µM,8.8 µM
CC1(C)CC[C@]2(C(=O)OCc3ccc([N+](=O)[O-])cc3)CC[C@]3(C)C(=CC[C@@H]4[C@@]5(C)CC[C@H](O)[C@@](C)(CO)[C@@H]5CC[C@]43C)[C@@H]2C1,8.4 µM,7.8 µM,7.8 µM,7.8 µM,6.5 µM,6.1 µM
CC1(C)CC[C@]2(C(=O)OCc3c(F)cccc3F)CC[C@]3(C)C(=CC[C@@H]4[C@@]5(C)CC[C@H](O)[C@@](C)(CO)[C@@H]5CC[C@]43C)[C@@H]2C1,7.5 µM,11.6 µM,12 µM,10.2 µM,11.7 µM,8.7 µM
CC1(C)CC[C@]2(C(=O)OCc3ccc(F)cc3)CC[C@]3(C)C(=CC[C@@H]4[C@@]5(C)CC[C@H](O)[C@@](C)(CO)[C@@H]5CC[C@]43C)[C@@H]2C1,10.2 µM,11.4 µM,11.3 µM,9.2 µM,8.5 µM,6.7 µM
CC1(C)CC[C@]2(C(=O)OCc3cccc([N+](=O)[O-])c3)CC[C@]3(C)C(=CC[C@@H]4[C@@]5(C)CC[C@H](O)[C@@](C)(CO)[C@@H]5CC[C@]43C)[C@@H]2C1,8.1 µM,11.9 µM,12 µM,8.3 µM,8.1 µM,6.6 µM
CC1(C)CC[C@]2(C(=O)OCc3cccc(Cl)c3)CC[C@]3(C)C(=CC[C@@H]4[C@@]5(C)CC[C@H](O)[C@@](C)(CO)[C@@H]5CC[C@]43C)[C@@H]2C1,11.7 µM,13.8 µM,14.8 µM,13 µM,13 µM,11.9 µM
CC1(C)CC[C@]2(C(=O)NCc3ccccc3)CC[C@]3(C)C(=CC[C@@H]4[C@@]5(C)CC[C@H](O)[C@@](C)(CO)[C@@H]5CC[C@]43C)[C@@H]2C1,13.7 µM,11.4 µM,15.1 µM,14.6 µM,15.7 µM,13.5 µM
CC1(C)CC[C@]2(C(=O)OCc3cccc(Br)c3)CC[C@]3(C)C(=CC[C@@H]4[C@@]5(C)CC[C@H](O)[C@@](C)(CO)[C@@H]5CC[C@]43C)[C@@H]2C1,13.8 µM,14.6 µM,15.3 µM,14.2 µM,14.2 µM,13.7 µM
CC1(C)CC[C@]2(C(=O)OCCCN3C(=O)c4ccccc4C3=O)CC[C@]3(C)C(=CC[C@@H]4[C@@]5(C)CC[C@H](O)[C@@](C)(CO)[C@@H]5CC[C@]43C)[C@@H]2C1,8.7 µM,12.1 µM,13.4 µM,9 µM,11.4 µM,10.3 µM
CC1(C)CC[C@]2(C(=O)OCc3ccccc3)CC[C@]3(C)C(=CC[C@@H]4[C@@]5(C)CC[C@H](O)[C@@](C)(CO)[C@@H]5CC[C@]43C)[C@@H]2C1,7.8 µM,9.7 µM,9.5 µM,7.9 µM,7 µM,7.6 µM
CC1(C)CC[C@]2(C(=O)OCc3ccc(Cl)cc3)CC[C@]3(C)C(=CC[C@@H]4[C@@]5(C)CC[C@H](O)[C@@](C)(CO)[C@@H]5CC[C@]43C)[C@@H]2C1,11.4 µM,13 µM,13.5 µM,12.7 µM,9.8 µM,8.1 µM
CC1(C)CC[C@]2(C(=O)OCc3c(Cl)cccc3Cl)CC[C@]3(C)C(=CC[C@@H]4[C@@]5(C)CC[C@H](O)[C@@](C)(CO)[C@@H]5CC[C@]43C)[C@@H]2C1,9.2 µM,14.4 µM,13.3 µM,12.7 µM,12.9 µM,9.4 µM
CC1(C)CC[C@]2(C(=O)On3nnc4ccccc43)CC[C@]3(C)C(=CC[C@@H]4[C@@]5(C)CC[C@H](O)[C@@](C)(CO)[C@@H]5CC[C@]43C)[C@@H]2C1,8.6 µM,8.8 µM,11.2 µM,7.7 µM,9.5 µM,9.5 µM
CC1(C)CC[C@]2(C(=O)O)CC[C@]3(C)C(=CC[C@@H]4[C@@]5(C)CC[C@H](O)[C@@](C)(CO)[C@@H]5CC[C@]43C)[C@@H]2C1 [HEDERAGENIN],34.9 µM,19.9 µM,50 µM,25.7 µM,29 µM,38 µM
C#CCNC(=O)[C@]12CCC(C)(C)C[C@H]1C1=CC[C@@H]3[C@@]4(C)CC[C@H](O)[C@@](C)(CO)[C@@H]4CC[C@@]3(C)[C@]1(C)CC2,21.6 µM,14.8 µM,17.3 µM,17 µM,16.8 µM,22.1 µM
CC1(C)CC[C@]2(C(=O)OCc3ccc(Br)cc3)CC[C@]3(C)C(=CC[C@@H]4[C@@]5(C)CC[C@H](O)[C@@](C)(CO)[C@@H]5CC[C@]43C)[C@@H]2C1,11.6 µM,13.2 µM,13.7 µM,13.5 µM,13.5 µM,8.6 µM
CC1(C)CC[C@]2(C(=O)OCc3ccccc3Cl)CC[C@]3(C)C(=CC[C@@H]4[C@@]5(C)CC[C@H](O)[C@@](C)(CO)[C@@H]5CC[C@]43C)[C@@H]2C1,11.7 µM,13.6 µM,13.5 µM,12.7 µM,13.6 µM,9.5 µM
CC1(C)CC[C@]2(C(=O)OCc3ccc(F)cc3F)CC[C@]3(C)C(=CC[C@@H]4[C@@]5(C)CC[C@H](O)[C@@](C)(CO)[C@@H]5CC[C@]43C)[C@@H]2C1,9.5 µM,12.9 µM,13 µM,11.5 µM,11.4 µM,8 µM
COc1cc(COC(=O)[C@]23CCC(C)(C)C[C@H]2C2=CC[C@@H]4[C@@]5(C)CC[C@H](O)[C@@](C)(CO)[C@@H]5CC[C@@]4(C)[C@]2(C)CC3)cc(OC)c1,12.7 µM,13.5 µM,14 µM,13.4 µM,14 µM,12.8 µM
CC1(C)CC[C@]2(C(=O)NCCN3CCCCC3)CC[C@]3(C)C(=CC[C@@H]4[C@@]5(C)CC[C@H](O)[C@@](C)(CO)[C@@H]5CC[C@]43C)[C@@H]2C1,3.7 µM,1.8 µM,1.3 µM,6.5 µM,2.7 µM,3.6 µM
CC1(C)CC[C@]2(C(=O)OCc3ccccc3Br)CC[C@]3(C)C(=CC[C@@H]4[C@@]5(C)CC[C@H](O)[C@@](C)(CO)[C@@H]5CC[C@]43C)[C@@H]2C1,10.9 µM,14.3 µM,14.3 µM,12.7 µM,13.2 µM,7.8 µM
CC1(C)CC[C@]2(C(=O)NCCN3CCOCC3)CC[C@]3(C)C(=CC[C@@H]4[C@@]5(C)CC[C@H](O)[C@@](C)(CO)[C@@H]5CC[C@]43C)[C@@H]2C1,> 30 µM,> 30 µM,> 30 µM,> 30 µM,> 30 µM,> 30 µM
CC1(C)CC[C@]2(C(=O)OCCC3OCCCO3)CC[C@]3(C)C(=CC[C@@H]4[C@@]5(C)CC[C@H](O)[C@@](C)(CO)[C@@H]5CC[C@]43C)[C@@H]2C1,11.1 µM,15 µM,13.4 µM,12.7 µM,13.1 µM,13.1 µM
CC1(C)CC[C@]2(C(=O)OCc3ccccc3[N+](=O)[O-])CC[C@]3(C)C(=CC[C@@H]4[C@@]5(C)CC[C@H](O)[C@@](C)(CO)[C@@H]5CC[C@]43C)[C@@H]2C1,10.3 µM,12.9 µM,12.8 µM,10.2 µM,10.9 µM,8.8 µM
CC1(C)CC[C@]2(C(=O)OCc3ccccc3F)CC[C@]3(C)C(=CC[C@@H]4[C@@]5(C)CC[C@H](O)[C@@](C)(CO)[C@@H]5CC[C@]43C)[C@@H]2C1,10 µM,13.4 µM,13.2 µM,12.5 µM,13.2 µM,11.2 µM
Cc1cccc(COC(=O)[C@]23CCC(C)(C)C[C@H]2C2=CC[C@@H]4[C@@]5(C)CC[C@H](O)[C@@](C)(CO)[C@@H]5CC[C@@]4(C)[C@]2(C)CC3)c1,10.9 µM,13.7 µM,14.4 µM,13.5 µM,13.5 µM,9.7 µM
